Test results taken from ChEMBL document CHEMBL3120078, “Benzofuran derivatives as a novel class of inhibitors of mTOR signaling” (Eur J Med Chem, 2014).
Activity calls are given as the source filed them. No cut-off for these calls is given here.

What was measured:
SQ20B [1] = experiment: Cytotoxicity against human SQ20B cells after 72 hrs by MTT assay; format: functional, cell-based
In short: (§1)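 Cells grown in RPMI with 10% FCS, 2 mM glutamine and antibiotics at 37 °C, 5% CO2, seeded at 2 × 10³ cells/well. Treated 72 h, then MTT 0.4 mg/ml for 4 h at 37 °C. Formazan dissolved in DMSO, absorbance read at 560 nm. Untreated wells and cell-free wells as controls. IC50 taken from dose–response curves.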

HCC 2998 = experiment: Cytotoxicity against human HCC2998 cells after 72 hrs by MTT assay; format: functional, cell-based; details: HCC 2998, 72 h
[2] = target: T1, RAC-alpha serine/threonine-protein kinase (Homo sapiens, UniProt P31749); experiment: Inhibition of Akt/mTOR in human 786-O cells assessed as inhibition of nuclear export of transcription factor FOXO1a; format: cell-based
[3] = Cytotoxicity against human 786-O cells; format: functional, cell-based; details: 786-0
HOP-92 = experiment: Cytotoxicity against human HOP92 cells after 72 hrs by MTT assay; format: functional, cell-based; details: HOP-92, 72 h
[4] = target: Regulatory-associated protein of mTOR (Homo sapiens) (UniProt Q8N122); experiment: Binding affinity to raptor in human SQ20B cells after 10 to 12 hrs by pull down assay; format: cell-based
[5] = target: T1, RAC-alpha serine/threonine-protein kinase; experiment: Binding affinity to Akt in human SQ20B cells after 10 to 12 hrs by pull down assay; format: cell-based
[6] = target: Rapamycin-insensitive companion of mTOR (Homo sapiens) (UniProt Q6R327); experiment: Binding affinity to rictor in human SQ20B cells after 10 to 12 hrs by pull down assay; format: cell-based
mTORC1 (Homo sapiens) [7] = target: T2, mTORC1 (Homo sapiens) (UniProt P42345+Q8N122+Q9BVC4); experiment: Inhibition of mTORC1 in human SQ20B cells assessed as AKT phosphorylation after 10 to 12 hrs by pull down assay; format: cell-based
[8] = target: T3, 3-phosphoinositide-dependent protein kinase 1 (Homo sapiens) (UniProt O15530); experiment: Binding affinity to PDK1 in human SQ20B cells after 10 to 12 hrs by pull down assay; format: cell-based
T3 sequence (whole entry): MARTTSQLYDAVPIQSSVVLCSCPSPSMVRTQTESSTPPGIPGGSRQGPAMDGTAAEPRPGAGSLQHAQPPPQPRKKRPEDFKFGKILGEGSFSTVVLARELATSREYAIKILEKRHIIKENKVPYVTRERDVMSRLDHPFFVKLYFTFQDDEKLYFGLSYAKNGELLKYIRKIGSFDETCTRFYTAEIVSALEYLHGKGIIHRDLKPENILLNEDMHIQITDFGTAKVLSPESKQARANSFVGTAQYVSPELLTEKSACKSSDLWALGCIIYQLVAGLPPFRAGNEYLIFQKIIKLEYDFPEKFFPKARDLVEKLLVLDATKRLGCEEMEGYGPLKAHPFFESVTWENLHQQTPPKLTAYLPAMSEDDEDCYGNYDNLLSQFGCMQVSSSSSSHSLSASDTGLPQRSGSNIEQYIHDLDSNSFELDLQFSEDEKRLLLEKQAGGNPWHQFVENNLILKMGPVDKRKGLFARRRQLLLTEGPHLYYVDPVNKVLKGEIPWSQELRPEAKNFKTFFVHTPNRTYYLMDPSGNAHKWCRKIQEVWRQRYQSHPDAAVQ

mTORC1 (Homo sapiens) [9] = target: T2, mTORC1 (Homo sapiens); experiment: Inhibition of mTORC1 in human SQ20B cells assessed as inhibition of S6 ribosomal protein phosphorylation after 10 to 12 hrs by pull down assay; format: cell-based
[10] = target: Serine/threonine-protein kinase mTOR (Homo sapiens) (UniProt P42345); experiment: Binding affinity to mTOR in human SQ20B cells after 10 to 12 hrs by pull down assay; format: cell-based
SQ20B [11] = experiment: Binding affinity to PI3K in human SQ20B cells after 10 to 12 hrs by pull down assay; format: cell-based
CAKI-1 = experiment: Cytotoxicity against human Caki1 cells after 72 hrs by MTT assay; format: functional, cell-based; details: CAKI-1, 72 h
DU-145 = experiment: Cytotoxicity against human DU145 cells after 72 hrs by MTT assay; format: functional, cell-based; details: DU-145, 72 h
[12] = Cytotoxicity against human SKHEP1 cells after 72 hrs by MTT assay; format: functional, cell-based; details: SK-HEP1, 72 h
HOP-62 = experiment: Cytotoxicity against human HOP62 cells after 72 hrs by MTT assay; format: functional, cell-based; details: HOP-62, 72 h; in short: as §1
HCT-116 = experiment: Cytotoxicity against human HCT116 cells after 72 hrs by MTT assay; format: functional, cell-based; details: HCT-116, 72 h; in short: as §1
OVCAR-3 = experiment: Cytotoxicity against human OVCAR3 cells after 72 hrs by MTT assay; format: functional, cell-based; details: OVCAR-3, 72 h
[13] = Cytotoxicity against human ColoR cells after 72 hrs by MTT assay; format: functional, cell-based; in short: as §1
COLO 205 = experiment: Cytotoxicity against human COLO205 cells after 72 hrs by MTT assay; format: functional, cell-based; details: COLO 205, 72 h; in short: as §1
HT-29 = experiment: Cytotoxicity against human HT-29 cells after 72 hrs by MTT assay; format: functional, cell-based; details: HT-29, 72 h; in short: as §1

T2 sequence (Q8N122 whole entry, looked up, other chains not shown): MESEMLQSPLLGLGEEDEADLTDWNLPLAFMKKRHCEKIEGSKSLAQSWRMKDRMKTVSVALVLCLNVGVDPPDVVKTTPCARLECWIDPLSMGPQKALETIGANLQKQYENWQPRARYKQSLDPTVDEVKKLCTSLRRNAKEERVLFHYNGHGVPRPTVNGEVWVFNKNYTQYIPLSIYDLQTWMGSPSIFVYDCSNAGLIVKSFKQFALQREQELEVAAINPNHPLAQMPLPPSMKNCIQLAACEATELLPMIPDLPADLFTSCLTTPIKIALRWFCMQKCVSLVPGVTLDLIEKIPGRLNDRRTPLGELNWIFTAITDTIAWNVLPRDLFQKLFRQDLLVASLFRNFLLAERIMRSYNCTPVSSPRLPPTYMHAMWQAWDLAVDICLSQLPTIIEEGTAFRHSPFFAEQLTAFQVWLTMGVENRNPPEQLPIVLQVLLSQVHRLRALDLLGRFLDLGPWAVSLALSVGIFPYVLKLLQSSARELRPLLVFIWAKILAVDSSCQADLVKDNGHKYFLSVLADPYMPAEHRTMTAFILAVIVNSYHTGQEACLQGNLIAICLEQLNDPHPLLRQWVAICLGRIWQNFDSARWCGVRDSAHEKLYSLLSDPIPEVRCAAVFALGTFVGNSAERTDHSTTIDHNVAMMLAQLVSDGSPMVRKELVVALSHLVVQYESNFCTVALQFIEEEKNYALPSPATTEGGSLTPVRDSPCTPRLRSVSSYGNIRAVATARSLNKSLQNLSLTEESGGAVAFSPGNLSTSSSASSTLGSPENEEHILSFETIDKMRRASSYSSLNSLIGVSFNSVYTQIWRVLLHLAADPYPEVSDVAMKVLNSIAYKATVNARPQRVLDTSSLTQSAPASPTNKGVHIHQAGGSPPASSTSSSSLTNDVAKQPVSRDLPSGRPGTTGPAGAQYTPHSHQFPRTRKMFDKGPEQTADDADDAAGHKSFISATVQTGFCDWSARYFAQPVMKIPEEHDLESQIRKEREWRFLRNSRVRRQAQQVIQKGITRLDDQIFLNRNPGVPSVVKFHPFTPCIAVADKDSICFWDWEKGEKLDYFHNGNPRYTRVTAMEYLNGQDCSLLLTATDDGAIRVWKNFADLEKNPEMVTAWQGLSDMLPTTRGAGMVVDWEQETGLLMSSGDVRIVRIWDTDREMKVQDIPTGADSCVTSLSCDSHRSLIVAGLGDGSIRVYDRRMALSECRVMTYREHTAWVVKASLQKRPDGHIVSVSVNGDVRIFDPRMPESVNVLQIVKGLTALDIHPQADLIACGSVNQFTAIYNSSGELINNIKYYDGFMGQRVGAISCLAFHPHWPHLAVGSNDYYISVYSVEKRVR
T2 sequence (Q9BVC4 whole entry, looked up, other chains not shown): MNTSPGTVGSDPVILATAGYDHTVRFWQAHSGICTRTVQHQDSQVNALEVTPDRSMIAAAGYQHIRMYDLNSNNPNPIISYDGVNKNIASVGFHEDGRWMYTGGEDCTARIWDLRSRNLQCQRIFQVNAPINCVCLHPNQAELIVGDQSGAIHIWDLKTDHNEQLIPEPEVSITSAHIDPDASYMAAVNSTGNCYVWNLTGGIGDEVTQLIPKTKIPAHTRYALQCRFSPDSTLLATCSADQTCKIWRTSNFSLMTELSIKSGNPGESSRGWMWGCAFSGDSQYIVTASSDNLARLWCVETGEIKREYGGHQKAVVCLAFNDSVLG
T1 sequence (P31749 whole entry): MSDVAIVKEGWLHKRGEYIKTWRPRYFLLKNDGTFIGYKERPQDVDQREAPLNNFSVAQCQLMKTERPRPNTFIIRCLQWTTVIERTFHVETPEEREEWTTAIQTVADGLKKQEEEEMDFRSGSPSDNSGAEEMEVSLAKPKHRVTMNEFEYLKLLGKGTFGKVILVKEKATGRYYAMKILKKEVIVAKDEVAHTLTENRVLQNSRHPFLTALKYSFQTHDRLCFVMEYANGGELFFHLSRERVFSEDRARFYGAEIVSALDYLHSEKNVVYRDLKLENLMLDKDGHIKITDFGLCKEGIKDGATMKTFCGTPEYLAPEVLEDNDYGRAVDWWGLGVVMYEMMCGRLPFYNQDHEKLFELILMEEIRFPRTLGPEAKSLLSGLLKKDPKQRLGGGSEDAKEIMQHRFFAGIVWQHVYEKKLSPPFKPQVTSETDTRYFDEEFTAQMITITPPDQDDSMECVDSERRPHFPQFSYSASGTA
Sequence of Rapamycin-insensitive companion of mTOR (Homo sapiens) (Q6R327 whole entry): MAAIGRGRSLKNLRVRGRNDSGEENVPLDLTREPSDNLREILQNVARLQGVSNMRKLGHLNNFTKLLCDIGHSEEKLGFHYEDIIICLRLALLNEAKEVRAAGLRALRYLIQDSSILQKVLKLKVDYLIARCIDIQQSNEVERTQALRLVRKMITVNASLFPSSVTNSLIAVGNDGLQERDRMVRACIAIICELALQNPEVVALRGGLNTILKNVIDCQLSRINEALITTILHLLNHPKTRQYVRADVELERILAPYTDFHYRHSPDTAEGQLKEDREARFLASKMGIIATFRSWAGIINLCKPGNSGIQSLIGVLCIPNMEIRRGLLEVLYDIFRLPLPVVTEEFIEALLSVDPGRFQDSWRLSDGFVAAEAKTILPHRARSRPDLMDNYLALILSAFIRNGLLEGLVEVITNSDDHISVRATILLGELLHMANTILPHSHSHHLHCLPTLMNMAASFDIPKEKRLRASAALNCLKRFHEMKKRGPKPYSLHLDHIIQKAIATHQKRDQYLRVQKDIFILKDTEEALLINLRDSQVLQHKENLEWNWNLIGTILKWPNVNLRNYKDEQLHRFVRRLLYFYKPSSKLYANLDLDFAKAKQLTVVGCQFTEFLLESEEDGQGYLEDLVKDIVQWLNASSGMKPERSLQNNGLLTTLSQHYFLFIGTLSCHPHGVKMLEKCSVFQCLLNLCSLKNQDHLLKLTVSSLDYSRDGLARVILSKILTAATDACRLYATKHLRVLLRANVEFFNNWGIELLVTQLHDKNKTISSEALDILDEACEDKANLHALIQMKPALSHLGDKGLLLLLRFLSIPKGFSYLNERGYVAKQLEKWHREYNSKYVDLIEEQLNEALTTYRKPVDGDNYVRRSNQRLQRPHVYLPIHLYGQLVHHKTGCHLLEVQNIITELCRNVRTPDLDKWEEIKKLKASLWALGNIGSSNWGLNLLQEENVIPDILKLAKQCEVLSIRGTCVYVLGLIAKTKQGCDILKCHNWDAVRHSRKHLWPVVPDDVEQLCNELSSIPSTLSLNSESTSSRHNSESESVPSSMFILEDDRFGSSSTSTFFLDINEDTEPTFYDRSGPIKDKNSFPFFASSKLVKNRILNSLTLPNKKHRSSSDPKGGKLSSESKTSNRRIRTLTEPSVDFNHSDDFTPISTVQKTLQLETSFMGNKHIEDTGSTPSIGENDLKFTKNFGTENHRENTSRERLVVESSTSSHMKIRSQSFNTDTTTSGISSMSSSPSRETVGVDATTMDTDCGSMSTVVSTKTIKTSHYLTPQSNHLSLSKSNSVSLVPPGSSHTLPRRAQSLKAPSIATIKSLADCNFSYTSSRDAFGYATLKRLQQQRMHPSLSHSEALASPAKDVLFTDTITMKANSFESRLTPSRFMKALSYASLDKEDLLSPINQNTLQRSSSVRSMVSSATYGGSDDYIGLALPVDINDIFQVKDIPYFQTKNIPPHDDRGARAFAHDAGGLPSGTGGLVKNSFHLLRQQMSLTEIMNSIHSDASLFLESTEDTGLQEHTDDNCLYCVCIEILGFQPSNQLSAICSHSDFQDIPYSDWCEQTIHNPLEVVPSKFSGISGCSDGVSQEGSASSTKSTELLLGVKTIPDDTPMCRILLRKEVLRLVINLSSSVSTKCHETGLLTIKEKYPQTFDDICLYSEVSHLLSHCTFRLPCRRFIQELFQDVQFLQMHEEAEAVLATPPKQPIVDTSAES
Sequence of Regulatory-associated protein of mTOR (Homo sapiens) (Q8N122 whole entry): as the sequence (Q8N122 whole entry, looked up, other chains not shown) above

## Oc1ccc2oc(Cc3ccccc3)cc2c1CN1CCOCC1
SQ20B [1]
  IC50: 6.5 µM

## OCCN(Cc1c(O)ccc2oc(Cc3ccccc3)cc12)C1CCCCC1
SQ20B [1]
  IC50: 27 µM

## O=CN1CCN(Cc2c(O)ccc3oc(Cc4ccccc4)cc23)CC1
SQ20B [1]
  IC50: 49 µM

## Oc1ccc2oc(Cc3ccccc3)cc2c1CN1CCCC(O)C1 (stereo not given)
SQ20B [1]
  IC50: 11 µM

## Oc1ccc2oc(Cc3ccccc3)cc2c1CN1CCC(O)CC1
SQ20B [1]
  IC50: 13 µM

## CON(C)Cc1c(O)ccc2oc(Cc3ccccc3)cc12
SQ20B [1]
  IC50: 40 µM

## CCN(CC)Cc1c(O)ccc2oc(Cc3ccccc3)cc12
SQ20B [1]
  IC50: 12 µM

## CN(C)Cc1c(O)ccc2oc(Cc3ccccc3)cc12
HCC 2998
  IC50: 40 µM
[2]
  IC50: 20 µM
SQ20B [1]
  IC50: 33 µM
[3]
  IC50: 10 µM
HOP-92
  IC50: 40 µM

## O=C(CCC(=O)ON1C(=O)CCC1=O)NCCNC(=O)COC(=O)NCCOCCOCCOCCOCCOCCOCCNC(=O)C1CCN(C2CCN(Cc3c(O)ccc4oc(-c5ccccc5)cc34)CC2)CC1
[4]
  Activity: inactive
[5]
  Activity: inactive
[6]
  Activity: inactive
mTORC1 (Homo sapiens) [7]
  inhibition: Active
[8]
  Activity: inactive
mTORC1 (Homo sapiens) [9]
  inhibition: Dose-dependent effect
[10]
  Activity: Active
SQ20B [11]
  Activity: inactive

## NC(=O)C1CCN(Cc2c(O)ccc3oc(Cc4ccccc4)cc23)CC1
SQ20B [1]
  IC50: 85 µM

## Oc1ccc2oc(Cc3ccccc3)cc2c1CN1CCc2ccccc2C1
SQ20B [1]
  IC50: 16 µM

## Oc1ccc2oc(Cc3ccccc3)cc2c1CN1CCC(N2CCCC2)CC1
SQ20B [1]
  IC50: 3 µM
mTORC1 (Homo sapiens) [9]
  inhibition: Dose-dependent effect

## O=C(c1ccccc1)c1cc2c(CN3CCC(N4CCCCC4)CC3)c(O)ccc2o1
SQ20B [1]
  IC50: 17 µM

## OCCN(CCO)Cc1c(O)ccc2oc(Cc3ccccc3)cc12
SQ20B [1]
  IC50: > 200 µM

## COc1cccc2cc(-c3nc([C@H]4CC[C@H](C(=O)O)CC4)n4ncnc(N)c34)[nH]c12 [OSI-027]
CAKI-1
  IC50: 1.9 µM
DU-145
  IC50: 4.1 µM
[12]
  IC50: 3.2 µM
SQ20B [1]
  IC50: 1.3 µM
HOP-62
  IC50: 41 µM
HCT-116
  IC50: 5.6 µM
OVCAR-3
  IC50: 8.1 µM
[13]
  IC50: 5.8 µM
COLO 205
  IC50: 5.8 µM
HT-29
  IC50: 55 µM

## CN(Cc1ccccc1)Cc1c(O)ccc2oc(Cc3ccccc3)cc12
SQ20B [1]
  IC50: 12 µM

## CN(CCO)Cc1c(O)ccc2oc(Cc3ccccc3)cc12
SQ20B [1]
  IC50: 30 µM

## CO[C@H]1C[C@@H]2CC[C@@H](C)[C@@](O)(O2)C(=O)C(=O)N2CCCC[C@H]2C(=O)O[C@H]([C@H](C)C[C@@H]2CC[C@@H](OCCO)[C@H](OC)C2)CC(=O)[C@H](C)/C=C(\C)[C@@H](O)[C@@H](OC)C(=O)[C@H](C)C[C@H](C)/C=C/C=C/C=C/1C [EVEROLIMUS]
CAKI-1
  IC50: 14 µM
DU-145
  IC50: 8 µM
[12]
  IC50: 12 µM
SQ20B [1]
  IC50: 5.5 µM
HOP-62
  IC50: 19 µM
HCT-116
  IC50: 12 µM
OVCAR-3
  IC50: 16 µM
[13]
  IC50: 8.7 µM
COLO 205
  IC50: 20 µM
HT-29
  IC50: 15 µM

## O=C(NCCOCCO)C1CCN(C2CCN(Cc3c(O)ccc4oc(Cc5ccccc5)cc34)CC2)CC1
SQ20B [1]
  IC50: 14 µM

## Oc1ccc2oc(Cc3ccccc3)cc2c1CN1CCC(N2CCCCC2)CC1
CAKI-1
  IC50: 6.9 µM
DU-145
  IC50: 20 µM
[12]
  IC50: 11 µM
SQ20B [1]
  IC50: 3 µM
HOP-62
  IC50: 11 µM
HCT-116
  IC50: 12 µM
OVCAR-3
  IC50: 19 µM
[13]
  IC50: 3.7 µM
COLO 205
  IC50: 3.1 µM
HT-29
  IC50: 5.1 µM

## Oc1ccc2oc(Cc3ccccc3)cc2c1CN1CCC(c2ccccc2)CC1
SQ20B [1]
  IC50: > 200 µM

## Oc1ccc2oc(C(O)c3ccccc3)cc2c1CN1CCC(N2CCCCC2)CC1 (stereo not given)
SQ20B [1]
  IC50: 13 µM

## Oc1ccc2oc(Cc3ccccc3)cc2c1CN1CCN(Cc2ccccc2)CC1
SQ20B [1]
  IC50: 36 µM

## CN1CCN(Cc2c(O)ccc3oc(Cc4ccccc4)cc23)CC1
SQ20B [1]
  IC50: 18 µM

## OCCOCCN1CCN(Cc2c(O)ccc3oc(Cc4ccccc4)cc23)CC1
SQ20B [1]
  IC50: 21 µM

## Oc1ccc2oc(-c3ccccc3)cc2c1CN1CCC(N2CCCCC2)CC1
CAKI-1
  IC50: 26 µM
DU-145
  IC50: 13 µM
[12]
  IC50: 42 µM
SQ20B [1]
  IC50: 2.8 µM
HOP-62
  IC50: 54 µM
HCT-116
  IC50: 57 µM
OVCAR-3
  IC50: 22 µM
[13]
  IC50: 18 µM
COLO 205
  IC50: 6.3 µM
HT-29
  IC50: 45 µM

## CN(Cc1c(O)ccc2oc(Cc3ccccc3)cc12)C1CCCCC1
SQ20B [1]
  IC50: 12 µM
